According to ChEMBL document CHEMBL1124216, “A novel class of potential central nervous system agents. 3-Phenyl-2-(1-piperazinyl)-5H-1-benzazepines” (1988):

Assays:
Format in all cases: functional
[1] = system: Mus musculus; test: Antimaximal electroshock seizure (MES) activity in mice after peroral administration of 100 mg/kg of compound; 4/5; details: route oral
[2] = system: Mus musculus; test: Antitremorine activity(TRM) of mice after peroral administration of 10 mg/kg of compound; Slight inhibition (31-50%); details: route oral
[3] = system: Mus musculus; test: Antiexploratory activity (EXPL) of mice determined by an antimex activity meter, 100 mg/kg of dose was administered perorally; No inhibition; details: route oral
[4] = system: Mus musculus; test: Antimaximal electroshock seizure activity was determined in mice when administered perorally; details: po
[5] = system: Mus musculus; test: Antireserpine activity (RES) of mice after peroral administration of 100 mg/kg of compound; No inhibition; details: route oral
[6] = system: Mus musculus; test: Antitremorine activity(TRM) of mice after peroral administration of 100 mg/kg of compound; details: route oral
[7] = system: Mus musculus; test: Antimaximal electroshock seizure (MES) activity in mice after peroral administration of 10 mg/kg of compound; 0/5; details: route oral
[8] = system: Mus musculus; test: Antipentylene tetrazole activity was determined in mice when administered perorally; details: po
How it was run: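 Groups of five male Std-ddY mice received compound orally in 0.5% tragacanth, then pentylenetetrazole 175 mg/kg ip. Blockade of the tonic extensor component scored as anticonvulsant. ED50 was the dose protecting 50% of animals (Litchfield-Wilcoxon).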

[9] = system: Mus musculus; test: Antiexploratory activity (EXPL) of mice determined by an antimex activity meter, 100 mg/kg of dose was administered perorally; Potent inhibition; details: route oral
[10] = system: Mus musculus; test: Antiexploratory activity (EXPL) of mice determined by an antimex activity meter, 10 mg/kg of dose was administered perorally; No inhibition; details: route oral
[11] = system: Mus musculus; test: Antitreserpine activity(RES) of mice after peroral administration of 100 mg/kg of compound; Moderate inhibition (51-71%); details: route oral
[12] = system: Mus musculus; test: Antitremorine activity(TRM) of mice after peroral administration of 100 mg/kg of compound; Moderate inhibition (51-71%); details: route oral
[13] = system: Mus musculus; test: Antimaximal electroshock seizure (MES) activity in mice after peroral administration of 100 mg/kg of compound; 5/5; details: route oral
[14] = system: Mus musculus; test: Antiexploratory activity (EXPL) of mice determined by an antimex activity meter,100 mg/kg of dose was administered perorally
[15] = system: Mus musculus; test: Exploratory activity of mice determined by an antimex activity meter, 10 mg/kg of dose was administered perorally; details: route oral
[16] = system: Canis familiaris; test: Inhibition of apomorphine induced emesis in dogs at 1 mg/kg of dose.; details: Canis lupus familiaris
How it was run: (§1)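 Beagle dogs (10-15 kg), groups of three, given compound po in a gelatin capsule; 2 h later apomorphine hydrochloride 0.3 mg/kg sc. Vomiting counted for 1 h; mean inhibition as percent of control. ED50 is the dose giving 50% inhibition of emesis, by Litchfield-Wilcoxon.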

[17] = system: Mus musculus; test: Antiexploratory activity (EXPL) of mice determined by an antimex activity meter, 10 mg/kg of dose was administered perorally; Slight inhibition (31-50%); details: route oral
[18] = system: Mus musculus; test: Concentration of compound that causes ptosis in the mice when administered perorally; details: po
How it was run: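 Five male Std-ddY mice per group were dosed orally in 0.5% aqueous tragacanth. At 2 h, eyelid closure was scored macroscopically (8 open to 0 fully closed). Group mean scores formed a dose-response curve. ED50 was the dose reducing the mean score to 50%.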

[19] = system: Mus musculus; test: The homovanillic acid (HVA) levels in mouse brain at 50 mg/kg of dose.
How it was run: (§2)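 Mice dosed orally in 0.5% aqueous tragacanth; brains of five mice per compound pooled. Homovanillic acid measured in brain extracts and reported as brain level.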

[20] = system: Mus musculus; test: Antireserpine activity (RES) of mice after peroral administration of 50 mg/kg of compound; No inhibition; details: route oral
[21] = system: Mus musculus; test: The homovanillic acid (HVA) levels in mouse brain at 10 mg/kg of dose.; how it was run: as §2
[22] = system: Mus musculus; test: Inhibition of conditioned avoidance response in mice when administered perorally; details: po
How it was run: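 One-way active avoidance in male Std-ddY mice in a dark/light two-compartment box. Mice trained to move to the lit side on a warning stimulus to escape floor shock; groups of 10 avoiding at >80% in 10 trials. Compound po in 0.5% tragacanth. ED50 is the dose halving avoidance rate (Litchfield-Wilcoxon).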

[23] = system: Rattus norvegicus; test: Inhibition of self-stimulation response in rats when administered perorally.; details: po
How it was run: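 Male Wistar HLA rats (300-400 g) with chronic electrodes in the lateral posterior hypothalamus, lever-pressing steadily at 50-100/min. Self-stimulation counted for 10 min before and 2 h after oral dosing. ED50 is the dose causing ≥50% rate inhibition in half the rats (Litchfield-Wilcoxon).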

[24] = system: Mus musculus; test: Exploratory activity of mice determined by an antimex activity meter, when administered perorally; details: po
How it was run: (§3)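 Male Std-ddY mice (20-25 g), five per dose; compound in 0.5% aqueous tragacanth given orally. Two hours later each mouse placed in an Animex activity meter cage and locomotor activity counted for 3 min. Mean suppression expressed as percent inhibition of control; ED50 by Litchfield-Wilcoxon.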

[25] = system: Canis familiaris; test: Inhibition of apomorphine induced emesis in dogs when administered perorally; details: Canis lupus familiaris, po; how it was run: as §1
[26] = system: Mus musculus; test: Exploratory activity of mice determined by an antimex activity meter, 50 mg/kg of dose was administered perorally; details: Mus musculus, po; how it was run: as §3
[27] = system: Mus musculus; test: Concentration of compound that causes catalepsy in the mice when administered perorally; details: po
How it was run: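 Male Std-ddY mice were dosed orally, vehicle 0.5% aqueous tragacanth. At 2 h, forepaws were placed on a rod 4.5 cm high. Failure to remove the paws within 30 s in three successive trials was scored cataleptic. ED50 was the dose giving catalepsy in 50% of mice (Litchfield-Wilcoxon).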

[28] = system: Mus musculus; test: (§4) 3,4 -Dihydroxy phenylacetic acid (DOPAC) levels in mouse brain at 10 mg/kg dose.
How it was run: (§5)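 Male Std-ddY mice, 20-25 g, dosed orally with compound in 0.5% aqueous tragacanth. DOPAC was measured fluorometrically after purification by column chromatography on Sephadex G-10 and QAE-Sephadex. Brains from five mice per compound were pooled for each determination.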

[29] = system: Mus musculus; test: Antiexploratory activity (EXPL) of mice determined by an antimex activity meter, 50 mg/kg of dose was administered perorally; potent inhibition; details: route oral
[30] = system: Mus musculus; test: (§6) 3,4 -Dihydroxy phenylacetic acid (DOPAC) levels in mouse brain at 50 mg/kg dose.; how it was run: as §5
[31] = system: Mus musculus; test: Exploratory activity of mice determined by an antimex activity meter, 100 mg/kg of dose was administered perorally; details: route oral; how it was run: as §3
[32] = system: Mus musculus; test: Antitremorine activity(TRM) of mice after peroral administration of 100 mg/kg of compound; Slight inhibition (31-50%); details: route oral
[33] = system: Mus musculus; test: Antiexploratory activity (EXPL) of mice determined by an antimex activity meter, 100 mg/kg of dose was administered perorally; potent inhibition; details: route oral
[34] = system: Mus musculus; test: Antimaximal electroshock seizure (MES) activity in mice after peroral administration of 100 mg/kg of compound; 0/5; details: route oral
[35] = system: Mus musculus; test: Antiexploratory activity (EXPL) of mice determined by an antimex activity meter, when administered perorally; details: po
How it was run: (§7)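 Male Std-ddY mice (20-25 g), five per dose, given compound orally in 0.5% aqueous tragacanth. Two hours later each mouse was placed in the activity-meter cage and locomotor activity was counted for 3 min. Suppression is expressed as percent inhibition of control. ED50 (dose giving 50% inhibition) calculated by Litchfield-Wilcoxon.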

[36] = system: Mus musculus; test: as §4; remark: listed apart in the source
How it was run: (§8)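 Male Std-ddY mice (20-25 g) dosed orally with compound dissolved or suspended in 0.5% aqueous tragacanth. DOPAC measured fluorometrically after purification by column chromatography on Sephadex G-10 and QAE-Sephadex. Brains from five mice per compound pooled for the determination.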

[37] = system: Mus musculus; test: Antiexploratory activity (EXPL) of mice determined by an antimex activity meter, 50 mg/kg of dose was administered perorally; details: route oral; how it was run: as §7
[38] = system: Mus musculus; test: The homovanillic acid (HVA)levels in mouse brain at 10 mg/kg of dose.
How it was run: (§9)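 Male Std-ddY mice (20-25 g) dosed orally with compound in 0.5% aqueous tragacanth (solution or suspension). Brain homovanillic acid (HVA) determined by a published method. Brains from five mice per compound pooled for one determination.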

[39] = system: Mus musculus; test: as §6; how it was run: as §8; remark: listed apart in the source
[40] = system: Rattus norvegicus; test: Inhibition of self stimulation response in rats when administered perorally.; details: po
How it was run: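 Male Wistar HLA rats (300-400 g) with chronic electrodes implanted in the lateral posterior hypothalamus; only rats lever-pressing steadily at 50-100/min were used. Compound given po in 0.5% tragacanth. Self-stimulation counted for 10 min before and 2 h after dosing. ED50 is the dose giving ≥50% rate inhibition in 50% of rats (Litchfield-Wilcoxon).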

[41] = system: Mus musculus; test: Antiexploratory activity (EXPL) of mice determined by an antimex activity meter, 10 mg/kg of dose was administered perorally; details: route oral; how it was run: as §7
[42] = system: Mus musculus; test: The homovanillic acid (HVA)levels in mouse brain at 50 mg/kg of dose.; how it was run: as §9
[43] = system: Canis familiaris; test: Inhibition of apomorphine induced emesis in dogs at 2 mg/kg of dose.; details: Canis lupus familiaris; how it was run: as §1

SMILES	Activity [1]	inhibition in vivo at 100 mg/kg [5]	Activity [7]	inhibition in vivo at 100 mg/kg [12]	inhibition in vivo at 10 mg/kg [15]	inhibition in vivo at 1 mg/kg [16]	ED50 [18]	Control [19]	Control [21]	ED50 [22]	ED50 [23]	ED50 [24]	ED50 [25]	ED50 [27]	Control [28]	Control [30]	other results
CCN1CCN(C2=Nc3ccc(Cl)cc3CC=C2c2ccccc2)CC1.Cl.Cl	4	< 30%	0	–	–	–	–	–	–	–	–	–	–	–	–	–	inhibition in vivo at 10 mg/kg [2]: 31%; inhibition in vivo at 100 mg/kg [3]: < 30%; ED50 [4]: 93.1 mg/kg; inhibition in vivo at 100 mg/kg [6]: > 71%; ED50 [8]: 34.7 mg/kg
COc1ccc2c(c1)CC=C(c1ccccc1)C(N1CCN(C)CC1)=N2.Cl.Cl	4	–	0	51%	–	–	–	–	–	–	–	–	–	–	–	–	inhibition in vivo at 100 mg/kg [9]: > 71%; inhibition in vivo at 10 mg/kg [10]: < 30%; inhibition in vivo at 100 mg/kg [11]: 51%
CCc1ccc2c(c1)CC=C(c1ccccc1)C(N1CCN(CCO)CC1)=N2.Cl.Cl	–	< 30%	0	51%	–	–	–	–	–	–	–	–	–	–	–	–	Activity [13]: 5; Inhibition [14]: <30%
CN1CCN(C2=Nc3ccccc3CC=C2c2ccc(F)cc2)CC1.Cl.Cl	–	–	–	–	43.3%	100%	61 mg/kg	400%	197%	14.6 mg/kg	4.05 mg/kg	8.15 mg/kg	0.28 mg/kg	21.5 mg/kg	188%	306%	inhibition in vivo at 10 mg/kg [17]: 31%; inhibition in vivo at 50 mg/kg [20]: < 30%; inhibition in vivo at 50 mg/kg [26]: 79.3%; inhibition in vivo at 50 mg/kg [29]: > 70%
Cl.Cl.OCCN1CCN(C2=Nc3ccccc3CC=C2c2ccc(Cl)cc2)CC1	–	< 30%	–	–	40.8%	95.5%	88.7 mg/kg	382%	265%	38.1 mg/kg	25.4 mg/kg	73.1 mg/kg	0.19 mg/kg	66.8 mg/kg	186%	289%	inhibition in vivo at 100 mg/kg [31]: 57.3%; inhibition in vivo at 100 mg/kg [32]: 31%; inhibition in vivo at 100 mg/kg [33]: > 71%; Activity [34]: 0
CN(C)CCCN1c2ccccc2Sc2ccc(Cl)cc21 [CHLORPROMAZINE]	–	–	–	–	–	–	24.9 mg/kg	–	–	5.59 mg/kg	–	–	4.53 mg/kg	7.81 mg/kg	–	–	ED50 [35]: 8.26 mg/kg; Control % at 10 mg/kg [36]: 232%; inhibition in vivo at 50 mg/kg [37]: 90.1%; Control % at 10 mg/kg [38]: 203%; Control % at 50 mg/kg [39]: 303%; ED50 [40]: 6.68 mg/kg; inhibition in vivo at 10 mg/kg [41]: 46.3%; Control % at 50 mg/kg [42]: 304%; inhibition in vivo at 2 mg/kg [43]: 22.2%
